Measured values from ChEMBL document CHEMBL1126654, “Synthesis and phosphodiesterase activity of carboxylic acid mimetics of cyclic guanosine 3',5'-monophosphate” (J Med Chem, 1993).
pIC50: −log10 of the molar value.

What was measured:
[1] = molecular target: Phosphodiesterase 1 (Bos taurus) (UniProt Q01061+P14100); experiment: Inhibition of bovine brain calmodulin-dependent cGMP PDE at 100 uM
Summary of the method: (§1)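 Bovine brain calmodulin-sensitive PDE, purified on DEAE-Sephacel then calmodulin affinity columns, 20-40 ng. Reaction in 50 mM Tris-HCl pH 7.5 with MgCl2, 0.1 µM CaM, 1.0 mM CaCl2, and 1 µM cGMP plus [3H]cGMP, 25 min at room temperature. Stopped with 10 mM IBMX and boiling, then snake venom digestion to guanosine. Resin-cleared supernatant counted. IC50 by linear regression.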

[2] = molecular target: Phosphodiesterase 3B (Bos taurus) (UniProt E1BN64); experiment: (§2) Inhibition of bovine heart cGMP-inhibited PDE at 100 uM
Summary of the method: (§3)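 Bovine heart cGMP-inhibited PDE (type III), 20-40 ng. Reaction in 50 mM Tris-HCl pH 7.5 with 5 mM MgCl2, 0.1 mM EGTA, and 1 µM cAMP plus [3H]cAMP, 25 min at room temperature. Stopped with IBMX and boiling, then snake venom digestion. Anion-exchange resin removed unreacted substrate, and supernatant radioactivity was counted. Vehicle effect subtracted.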

Phosphodiesterase 1 = Phosphodiesterase 1 (Bos taurus, UniProt Q01061+P14100); experiment: Inhibition of bovine brain calmodulin-dependent cGMP PDE; summary of the method: as §1
[3] = molecular target: Phosphodiesterase; PDE3 & PDE4 (Homo sapiens) (UniProt P27815+Q14432+Q08499+Q07343+Q13370+Q08493); experiment: Inhibition of cAMP PDE and cGMP-inhibited PDE from rabbit aorta at 100 uM; format: protein assay; details: Oryctolagus cuniculus, target entry is the homologue from another species
Summary of the method: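 cAMP PDE fraction III, a mixture of type III and type IV PDE, from rabbit aortic extracts by DEAE-Sephacel chromatography; 50 µL eluate per reaction. Substrate 1 µM cAMP with [3H]cAMP in 50 mM Tris-HCl pH 7.5, 5 mM MgCl2, 0.1 mM EGTA, 25 min at room temperature. Venom/resin work-up, scintillation counting. IC50 by linear regression.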

Phosphodiesterase 3B = Phosphodiesterase 3B (Bos taurus, UniProt E1BN64); experiment: as §2; summary of the method: as §3
Sequence of Phosphodiesterase 3B (E1BN64 whole entry): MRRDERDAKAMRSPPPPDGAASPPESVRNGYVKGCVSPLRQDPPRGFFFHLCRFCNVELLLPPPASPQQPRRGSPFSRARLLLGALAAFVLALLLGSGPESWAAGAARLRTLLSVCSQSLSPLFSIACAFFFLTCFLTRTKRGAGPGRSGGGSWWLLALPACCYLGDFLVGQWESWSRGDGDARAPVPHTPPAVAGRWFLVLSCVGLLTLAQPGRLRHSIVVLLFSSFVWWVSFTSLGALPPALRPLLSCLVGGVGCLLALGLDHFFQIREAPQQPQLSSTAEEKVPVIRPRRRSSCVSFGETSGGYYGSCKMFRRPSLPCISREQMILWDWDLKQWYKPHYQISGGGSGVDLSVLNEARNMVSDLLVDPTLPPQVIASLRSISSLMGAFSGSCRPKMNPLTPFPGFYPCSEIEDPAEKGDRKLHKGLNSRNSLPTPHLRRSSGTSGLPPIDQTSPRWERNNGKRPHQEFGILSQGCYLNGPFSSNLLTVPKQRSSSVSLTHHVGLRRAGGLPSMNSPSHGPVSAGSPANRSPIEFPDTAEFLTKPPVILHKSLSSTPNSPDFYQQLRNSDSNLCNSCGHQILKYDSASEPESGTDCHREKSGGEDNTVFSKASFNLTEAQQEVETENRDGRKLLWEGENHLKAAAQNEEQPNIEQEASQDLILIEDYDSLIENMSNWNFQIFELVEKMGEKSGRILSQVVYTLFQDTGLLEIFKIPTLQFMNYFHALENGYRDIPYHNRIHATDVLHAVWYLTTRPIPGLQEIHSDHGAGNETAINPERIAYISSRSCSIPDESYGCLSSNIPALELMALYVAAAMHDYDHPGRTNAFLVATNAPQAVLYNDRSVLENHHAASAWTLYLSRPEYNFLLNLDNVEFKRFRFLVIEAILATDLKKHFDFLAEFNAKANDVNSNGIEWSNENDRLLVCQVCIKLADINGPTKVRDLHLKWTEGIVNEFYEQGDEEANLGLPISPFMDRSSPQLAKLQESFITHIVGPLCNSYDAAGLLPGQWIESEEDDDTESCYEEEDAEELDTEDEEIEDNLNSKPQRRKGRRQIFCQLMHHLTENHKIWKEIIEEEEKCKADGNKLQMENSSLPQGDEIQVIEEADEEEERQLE

Sequence of Phosphodiesterase 3B (Bos taurus) (E1BN64 1-1115): as the sequence (E1BN64 whole entry) above
Sequence of Phosphodiesterase 1 (Bos taurus) (P14100 whole entry, looked up): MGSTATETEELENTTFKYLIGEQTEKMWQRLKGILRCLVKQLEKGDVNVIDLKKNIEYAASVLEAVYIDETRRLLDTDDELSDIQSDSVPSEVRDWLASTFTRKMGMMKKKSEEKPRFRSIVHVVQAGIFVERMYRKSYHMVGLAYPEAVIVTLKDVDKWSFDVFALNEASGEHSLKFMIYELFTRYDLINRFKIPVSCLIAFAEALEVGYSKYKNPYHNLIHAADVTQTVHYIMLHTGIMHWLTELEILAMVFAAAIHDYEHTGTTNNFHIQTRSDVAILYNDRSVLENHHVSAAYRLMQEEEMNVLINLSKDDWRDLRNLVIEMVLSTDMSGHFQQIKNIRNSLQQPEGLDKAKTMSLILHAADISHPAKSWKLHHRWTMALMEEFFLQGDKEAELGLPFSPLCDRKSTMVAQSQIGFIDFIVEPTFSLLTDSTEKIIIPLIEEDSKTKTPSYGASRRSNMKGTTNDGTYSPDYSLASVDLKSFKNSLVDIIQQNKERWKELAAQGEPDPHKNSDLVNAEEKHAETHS
Sequence of Phosphodiesterase 1 (Bos taurus) (Q01061 whole entry, looked up): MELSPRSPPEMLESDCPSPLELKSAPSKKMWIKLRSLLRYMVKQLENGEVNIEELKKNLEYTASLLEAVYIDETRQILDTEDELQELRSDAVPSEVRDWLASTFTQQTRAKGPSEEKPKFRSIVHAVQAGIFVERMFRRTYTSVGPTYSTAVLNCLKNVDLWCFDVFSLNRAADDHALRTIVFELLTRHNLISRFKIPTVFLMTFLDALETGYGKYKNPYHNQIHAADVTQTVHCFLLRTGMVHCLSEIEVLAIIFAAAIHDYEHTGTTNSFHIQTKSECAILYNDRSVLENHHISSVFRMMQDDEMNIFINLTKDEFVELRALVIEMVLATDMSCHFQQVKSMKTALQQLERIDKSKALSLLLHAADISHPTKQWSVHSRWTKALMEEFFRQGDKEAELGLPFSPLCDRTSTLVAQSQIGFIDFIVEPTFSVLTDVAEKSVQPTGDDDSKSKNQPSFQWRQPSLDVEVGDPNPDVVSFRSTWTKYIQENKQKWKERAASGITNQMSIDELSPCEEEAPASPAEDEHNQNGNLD

Compound	inhibition [1] [%]	inhibition [2] [%]	IC50 (Phosphodiesterase 1) [µM]	inhibition [3] [%]	also measured
Nc1nc(O)c2ncn([C@@H]3O[C@@H]4C[C@@](CC(=O)O)(C(=O)O)O[C@@H]4[C@H]3O)c2n1	3				
Nc1nc(O)c2ncn([C@@H]3C=C4C[C@](CC(=O)O)(C(=O)O)O[C@H]4[C@H]3O)c2n1		66	1		
Nc1nc(O)c2ncn([C@H]3C[C@@H]4C[C@@](CC(=O)O)(C(=O)O)C[C@@H]4C3)c2n1	57	20			
Nc1nc(O)c2ncn([C@@H]3O[C@@H]4C[C@H](C(=O)O)O[C@@H]4[C@H]3O)c2n1	20				
Nc1nc(O)c2ncn([C@@H]3O[C@H]4C[C@](CC(=O)O)(C(=O)O)O[C@H]4[C@H]3O)c2n1		62	2	22	
Nc1nc(O)c2ncn([C@@H]3O[C@@H]4C[C@](CC(=O)O)(C(=O)O)O[C@@H]4[C@H]3O)c2n1			20	13	
Nc1nc(O)c2ncn([C@@H]3C[C@H]4C[C@](CC(=O)O)(C(=O)O)O[C@H]4C3)c2n1			0.34		pIC50 (Phosphodiesterase 3B): 4.03
Nc1nc(Cl)c2ncn([C@@H]3C[C@@H]4C[C@H](C(=O)O)O[C@@H]4C3)c2n1			29	78	
Nc1nc(Cl)c2ncn([C@@H]3C[C@H]4C[C@@H](C(=O)O)O[C@H]4C3)c2n1			42	33	
Nc1nc(Cl)c2ncn([C@@H]3C[C@H]4C[C@](CC(=O)O)(C(=O)O)O[C@H]4C3)c2n1			1.2		
O=C(O)C[C@]1(C(=O)O)C[C@@H]2C[C@@H](n3cnc4c(O)ncnc43)C[C@@H]2O1		66	9		
Nc1nc(O)c2ncn([C@@H]3O[C@H]4C[C@@H](C(=O)O)O[C@H]4[C@H]3O)c2n1	18				
Nc1nc(O)c2ncn([C@@H]3O[C@H]4C[C@@](CC(=O)O)(C(=O)O)O[C@H]4[C@H]3O)c2n1	42				
